Laboratory results taken from ChEMBL document CHEMBL4373649, “Novel antimycobacterial C-21 amide derivatives of the antibiotic fusidic acid: synthesis, pharmacological evaluation and rationalization of media-dependent activity using molecular docking studies in the binding site of human serum albumin” (Medchemcomm, 2019).
Converted amounts (≈) assume the structure as drawn.

What was measured:
[1] = system: Mycobacterium tuberculosis; assay: Antimycobacterial activity against Mycobacterium tuberculosis H37RvMA ATCC 27294 cultured in protein-based Middlebrook 7H9 medium supplemented with glucose, albumin-dextrose-catalase and Tween 80 assessed as inhibition of bacterial growth incubated for 7 days in by alamar blue staining based assay; assay type: functional; conditions: H37RvMA ATCC 27294, 168 h
Outline: (§1)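 Broth microdilution MIC90 assay against H37RvMa (ATCC 27294). Culture grown to OD600 0.6–0.7, diluted 1:500. Compounds come from 10 mM DMSO stocks and are run as duplicate two-fold dilutions over 10 wells. Plates incubated at 37 °C, 5% CO2, humidified. AlamarBlue added on day 7 and incubated 24 h more, then read on day 8, visually (blue = no growth) or by fluorescence (excitation 540 nm).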

[2] = system: Mycobacterium tuberculosis; assay: Antimycobacterial activity against Mycobacterium tuberculosis H37RvMA ATCC 27294 cultured in non protein-based Middlebrook 7H9 medium supplemented with glucose-casitone-tyloxapol assessed as inhibition of bacterial growth incubated for 7 days in by alamar blue staining based assay; assay type: functional; conditions: H37RvMA ATCC 27294, 168 h
Outline: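 Medium is 7H9 with 0.03% Casitone, 0.4% glucose and 0.05% Tyloxapol. H37RvMa is grown to OD600 0.6–0.7 and diluted 1:500. Duplicate two-fold dilutions over 10 wells come from 10 mM DMSO stocks. Incubation at 37 °C, 5% CO2. AlamarBlue added on day 7. The MIC90 is the lowest concentration with no visible growth on day 8, or is read by fluorescence.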

CHO-K1 = assay: Cytotoxicity against CHOK1 cells assessed as reduction in cell viability incubated for 48 hrs by MTT assay; assay type: cell-based; conditions: Cricetulus griseus, CHO-K1, 48 h
Outline: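 CHO-K1 cells seeded at 10^5 cells/well 24 h before exposure, medium then replaced with fresh medium containing compound; 48 h at 37 °C, 5% CO2, MTT added at 44 h for 4 h, formazan dissolved in DMSO, OD read at 540 nm. Triplicates; DMSO stocks 2 mg/mL, poorly soluble samples as suspensions; emetine reference; IC50 from non-linear dose-response fit.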

[3] = system: Mycobacterium tuberculosis; assay: Antimycobacterial activity against Mycobacterium tuberculosis; assay type: functional; outline: as §1
[4] = Protein binding in human serum; assay type: ADME, cell-free; conditions: read-out: PB

Row | Compound | MIC90 [1] [µM] | MIC90 [2] [µM] | IC50 (CHO-K1) [µM] | MIC90 [3] [µM] | fraction unbound [4]
1 | CC(=O)O[C@H]1C[C@@]2(C)[C@@H](C[C@@H](O)[C@H]3[C@@]4(C)CC[C@@H](O)[C@@H](C)[C@@H]4CC[C@@]32C)/C1=C(\CCC=C(C)C)C(=O)NC(C)c1ccncc1 (mixture of isomers) | 125 | 13 | > 50 |  | 
2 | CC(=O)O[C@H]1C[C@@]2(C)[C@@H](C[C@@H](O)[C@H]3[C@@]4(C)CC[C@@H](O)[C@@H](C)[C@@H]4CC[C@@]32C)/C1=C(\CCC=C(C)C)C(=O)NC(C)c1ccc(C)cc1 (mixture of isomers) | > 125 | 2.91 | 47.9 |  | 
3 | CC(=O)O[C@H]1C[C@@]2(C)[C@@H](C[C@@H](O)[C@H]3[C@@]4(C)CC[C@@H](O)[C@@H](C)[C@@H]4CC[C@@]32C)/C1=C(\CCC=C(C)C)C(=O)N[C@@H](C(N)=O)c1ccccc1 | 15.7 (≈ 10.2 µg/mL) | 9.1 (≈ 5.9 µg/mL) | > 50 |  | 
4 | CC(=O)O[C@H]1C[C@@]2(C)[C@@H](C[C@@H](O)[C@H]3[C@@]4(C)CC[C@@H](O)[C@@H](C)[C@@H]4CC[C@@]32C)/C1=C(\CCC=C(C)C)C(=O)N[C@@H](C)c1ccccc1 | > 125 | 8.9 (≈ 5.52 µg/mL) | 46 |  | 
5 | CC(=O)O[C@H]1C[C@@]2(C)[C@@H](C[C@@H](O)[C@H]3[C@@]4(C)CC[C@@H](O)[C@@H](C)[C@@H]4CC[C@@]32C)/C1=C(\CCC=C(C)C)C(=O)NC(C)c1ccc(F)cc1 (mixture of isomers) | > 125 | 19.8 | 45.3 |  | 
6 | COC(=O)[C@H](NC(=O)/C(CCC=C(C)C)=C1\[C@@H](OC(C)=O)C[C@@]2(C)[C@H]1C[C@@H](O)[C@H]1[C@@]3(C)CC[C@@H](O)[C@@H](C)[C@@H]3CC[C@@]12C)c1ccccc1 | 38.8 (≈ 25.8 µg/mL) | 7.1 (≈ 4.71 µg/mL) | 42.9 |  | 
7 | CC(=O)O[C@H]1C[C@@]2(C)[C@@H](C[C@@H](O)[C@H]3[C@@]4(C)CC[C@@H](O)[C@@H](C)[C@@H]4CC[C@@]32C)/C1=C(\CCC=C(C)C)C(=O)N[C@H](C)C1CCCCC1 | > 125 | 7.45 (≈ 4.66 µg/mL) | > 50 |  | 
8 | CC(=O)O[C@H]1C[C@@]2(C)[C@@H](C[C@@H](O)[C@H]3[C@@]4(C)CC[C@@H](O)[C@@H](C)[C@@H]4CC[C@@]32C)/C1=C(\CCC=C(C)C)C(=O)N[C@H](C)c1ccccc1 | > 125 | 11 (≈ 6.82 µg/mL) | 47.6 |  | 
9 | CC(=O)O[C@H]1C[C@@]2(C)[C@@H](C[C@@H](O)[C@H]3[C@@]4(C)CC[C@@H](O)[C@@H](C)[C@@H]4CC[C@@]32C)/C1=C(\CCC=C(C)C)C(=O)N[C@H](C)c1ccccc1Cl | > 125 | 10.1 (≈ 6.61 µg/mL) | 18.2 |  | 
10 | CC[C@H]1CN2CCc3cc(OC)c(OC)cc3[C@@H]2C[C@@H]1C[C@H]1NCCc2cc(OC)c(OC)cc21 [EMETINE] |  |  | 0.02 |  | 
11 | COc1cccc(NC(=O)/C(CCC=C(C)C)=C2\[C@@H](OC(C)=O)C[C@@]3(C)[C@H]2C[C@@H](O)[C@H]2[C@@]4(C)CC[C@@H](O)[C@@H](C)[C@@H]4CC[C@@]23C)c1 | > 125 | > 125 | 42.7 |  | 
12 | COc1ccc(NC(=O)/C(CCC=C(C)C)=C2\[C@@H](OC(C)=O)C[C@@]3(C)[C@H]2C[C@@H](O)[C@H]2[C@@]4(C)CC[C@@H](O)[C@@H](C)[C@@H]4CC[C@@]23C)cc1 | > 125 | > 125 | 47.1 |  | 
13 | CC(=O)O[C@H]1C[C@@]2(C)[C@@H](C[C@@H](O)[C@H]3[C@@]4(C)CC[C@@H](O)[C@@H](C)[C@@H]4CC[C@@]32C)/C1=C(\CCC=C(C)C)C(=O)O [FUSIDIC ACID] | 9.25 (≈ 4.78 µg/mL) | 0.24 (≈ 0.124 µg/mL) |  | 31 (≈ 16 µg/mL) | 0.03 to 0.05
14 | CC(=O)O[C@H]1C[C@@]2(C)[C@@H](C[C@@H](O)[C@H]3[C@@]4(C)CC[C@@H](O)[C@@H](C)[C@@H]4CC[C@@]32C)/C1=C(\CCC=C(C)C)C(=O)NC(C)c1ccc(Cl)c(Cl)c1 (mixture of isomers) | 32.3 | 7.2 | > 50 |  | 
15 | CC(=O)O[C@H]1C[C@@]2(C)[C@@H](C[C@@H](O)[C@H]3[C@@]4(C)CC[C@@H](O)[C@@H](C)[C@@H]4CC[C@@]32C)/C1=C(\CCC=C(C)C)C(=O)Nc1ccc(O)cc1 | > 125 | 6.9 (≈ 4.19 µg/mL) | 45.4 |  | 
16 | CC(=O)O[C@H]1C[C@@]2(C)[C@@H](C[C@@H](O)[C@H]3[C@@]4(C)CC[C@@H](O)[C@@H](C)[C@@H]4CC[C@@]32C)/C1=C(\CCC=C(C)C)C(=O)NC(C)c1cnccn1 (mixture of isomers) | 62.5 | 17.5 | > 50 |  | 

Row | Compound | MIC90 [1] [µM] | MIC90 [2] [µM] | IC50 (CHO-K1) [µM] | MIC90 [3] [µM] | fraction unbound [4]
17 | COc1ccccc1NC(=O)/C(CCC=C(C)C)=C1\[C@@H](OC(C)=O)C[C@@]2(C)[C@H]1C[C@@H](O)[C@H]1[C@@]3(C)CC[C@@H](O)[C@@H](C)[C@@H]3CC[C@@]12C | 43.2 (≈ 26.9 µg/mL) | 6.2 (≈ 3.86 µg/mL) | 46.1 |  | 
18 | CC(=O)O[C@H]1C[C@@]2(C)[C@@H](C[C@@H](O)[C@H]3[C@@]4(C)CC[C@@H](O)[C@@H](C)[C@@H]4CC[C@@]32C)/C1=C(\CCC=C(C)C)C(=O)NC(C)c1cccnc1 (mixture of isomers) | > 125 | 17.9 | > 50 |  | 
19 | CC(=O)O[C@H]1C[C@@]2(C)[C@@H](C[C@@H](O)[C@H]3[C@@]4(C)CC[C@@H](O)[C@@H](C)[C@@H]4CC[C@@]32C)/C1=C(\CCC=C(C)C)C(=O)N[C@@H](C)C1CCCCC1 | > 125 | 4.5 (≈ 2.82 µg/mL) | 44.7 |  | 
20 | CC(=O)O[C@H]1C[C@@]2(C)[C@@H](C[C@@H](O)[C@H]3[C@@]4(C)CC[C@@H](O)[C@@H](C)[C@@H]4CC[C@@]32C)/C1=C(\CCC=C(C)C)C(=O)N[C@@H](C)c1ccccc1Cl | 41.5 (≈ 27.2 µg/mL) | 9.8 (≈ 6.41 µg/mL) | 45.1 |  | 
21 | CC(=O)O[C@H]1C[C@@]2(C)[C@@H](C[C@@H](O)[C@H]3[C@@]4(C)CC[C@@H](O)[C@@H](C)[C@@H]4CC[C@@]32C)/C1=C(\CCC=C(C)C)C(=O)NCc1ccc(O)cc1 | 125 (≈ 77.7 µg/mL) | 125 (≈ 77.7 µg/mL) | > 50 |  | 
22 | CC(=O)O[C@H]1C[C@@]2(C)[C@@H](C[C@@H](O)[C@H]3[C@@]4(C)CC[C@@H](O)[C@@H](C)[C@@H]4CC[C@@]32C)/C1=C(\CCC=C(C)C)C(=O)Nc1ccc(F)cc1 | 125 (≈ 76.2 µg/mL) | 125 (≈ 76.2 µg/mL) | 39.9 |  | 
23 | CC(=O)O[C@H]1C[C@@]2(C)[C@@H](C[C@@H](O)[C@H]3[C@@]4(C)CC[C@@H](O)[C@@H](C)[C@@H]4CC[C@@]32C)/C1=C(\CCC=C(C)C)C(=O)N[C@@H](C)c1ccc(F)cc1 | > 125 | 7.59 (≈ 4.84 µg/mL) | 47.4 |  | 
24 | CC(=O)O[C@H]1C[C@@]2(C)[C@@H](C[C@@H](O)[C@H]3[C@@]4(C)CC[C@@H](O)[C@@H](C)[C@@H]4CC[C@@]32C)/C1=C(\CCC=C(C)C)C(=O)NCc1ccccc1 | 125 (≈ 75.7 µg/mL) | > 125 | 44.1 |  | 
25 | CC(=O)O[C@H]1C[C@@]2(C)[C@@H](C[C@@H](O)[C@H]3[C@@]4(C)CC[C@@H](O)[C@@H](C)[C@@H]4CC[C@@]32C)/C1=C(\CCC=C(C)C)C(=O)NCc1ccc(F)cc1 | 125 (≈ 78 µg/mL) | > 125 | 40.2 |  | 
26 | CC(=O)O[C@H]1C[C@@]2(C)[C@@H](C[C@@H](O)[C@H]3[C@@]4(C)CC[C@@H](O)[C@@H](C)[C@@H]4CC[C@@]32C)/C1=C(\CCC=C(C)C)C(=O)N[C@H](C)c1ccc(F)cc1 | > 125 | > 125 | 8.24 |  | 
27 | CC(=O)O[C@H]1C[C@@]2(C)[C@@H](C[C@@H](O)[C@H]3[C@@]4(C)CC[C@@H](O)[C@@H](C)[C@@H]4CC[C@@]32C)/C1=C(\CCC=C(C)C)C(=O)NCc1ccc(S(N)(=O)=O)cc1 | 62.3 (≈ 42.7 µg/mL) | 2.71 (≈ 1.86 µg/mL) | 30.2 |  | 
28 | CC(=O)O[C@H]1C[C@@]2(C)[C@@H](C[C@@H](O)[C@H]3[C@@]4(C)CC[C@@H](O)[C@@H](C)[C@@H]4CC[C@@]32C)/C1=C(\CCC=C(C)C)C(=O)NC1(c2ccccc2)CC1 | > 125 | 13.9 (≈ 8.78 µg/mL) | 36.8 |  | 
29 | CC(=O)O[C@H]1C[C@@]2(C)[C@@H](C[C@@H](O)[C@H]3[C@@]4(C)CC[C@@H](O)[C@@H](C)[C@@H]4CC[C@@]32C)/C1=C(\CCC=C(C)C)C(=O)NCc1ccc(C)cc1 | 125 (≈ 77.5 µg/mL) | > 125 | > 50 |  | 
30 | CO[C@H]1/C=C/O[C@@]2(C)Oc3c(C)c(O)c4c(O)c(c(/C=N/N5CCN(C)CC5)c(O)c4c3C2=O)NC(=O)/C(C)=C\C=C\[C@H](C)[C@H](O)[C@@H](C)[C@@H](O)[C@@H](C)[C@H](OC(C)=O)[C@@H]1C [RIFAMPIN] | 0.009 (≈ 0.00741 µg/mL) | 0.02 (≈ 0.0165 µg/mL) |  |  | 
31 | CC(=O)O[C@H]1C[C@@]2(C)[C@@H](C[C@@H](O)[C@H]3[C@@]4(C)CC[C@@H](O)[C@@H](C)[C@@H]4CC[C@@]32C)/C1=C(\CCC=C(C)C)C(=O)Nc1ccc(C)cc1 | 125 (≈ 75.7 µg/mL) | > 125 | > 50 |  | 
